APP transl inh – APP translation inhibition. SH-SY5Y APP 5'UTR-luciferase reporter, luminescence. inhibition, % at 2 µM. hit rate 0.82% among 190,000;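 active means inhibition above a set limit, derived from the sample mean plus 3 SD, cut at about 45% in these data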
BaF3 parental – reduces parental Ba/F3 cell viability, JAK2V617F counter-screen; inhibition, % at 5.6 µM; CellTiter-Glo ATP luminescence; hit rate 1.1% among 220,000;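 active means inhibition above a per-campaign cutoff, the mean inhibition of all tested compounds plus 3 SD, cut at about 27% in these data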;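 further: 0% = DMSO wells and 100% = JAK Inhibitor I control wells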
MT stabilize HCS – stabilizes microtubules in HeLa cells; HeLa tubulin immunostaining HCS, 24 h; share of cells brighter than vehicle mean+2SD; % tubulin-high responders, % at 10 µM; hit rate 0.83% among 200,000;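 active means plate Z-score above 3 for both tubulin-high and condensed-nucleus cell shares, with cell loss under 80%, at 10 µM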;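 further: anti alpha tubulin signal scored within the nucleus-defined area of each cell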
L major viab – Leishmania major promastigote growth inhibition; Leishmania major promastigotes, resazurin fluorescence viability; hit rate 9% among 200,000; inhibition, % at 10 µM; in the data active means inhibition above about 50%;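 further: promastigotes grown with compound for 44 hours at 28 °C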
Ba/F3 V617F tox – lowers viability of Ba/F3 cells expressing EpoR and JAK2V617F. hit rate 1.1% among 220,000. ATP luminescence. inhibition, % at 5.6 µM;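 active means inhibition above the campaign mean plus 3 SD over all tested compounds, cut at about 24% in these data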;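 further: cytokine-independent growth of Ba/F3 cells driven by EpoR plus mutant JAK2; 0% = DMSO-treated cells and 100% = JAK inhibitor I control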
bCat nuc transl – alters nuclear translocation of beta-catenin in HeLa cells. immunofluorescence imaging. nuclear translocation activity, % at 5 µM. hit rate 0.3% among 190,000. AID 1665;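 active means nuclear translocation activity above 50% at 5 µM, with a well cell count of 50 or more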;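 further: per-cell ratio of nuclear to cytoplasmic median beta-catenin stain intensity; plate controls were DMSO negative control for no effect and GSK-3 inhibitor IX positive control for full effect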
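Test system: human HeLa cell line; Doses: 5 µM primary, 0.02–20 µM confirmation; Incubation: 24 h compound exposure, 37°C; Detection: beta-catenin immunofluorescence imaging with DAPI; Read-out: beta-catenin nuclear/cytoplasmic ratio, % activation.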
* hit, by the source's call; nt = no result shown. Shown are actives, neighbours in structure and some others; about 9.6% of the full set was active somewhere.

SMILES	APP transl inh	BaF3 parental	MT stabilize HCS	L major viab	Ba/F3 V617F tox	bCat nuc transl
Cn1c(-c2ccc3c(c2)OCO3)cnc1NCc1cccc(Cl)c1	-9	5	37	93*	6	8
O=C(CNC(=O)c1ccc(S(=O)(=O)N2CCCC2)cc1)N/N=C/c1ccccc1Cl	7	5	6	94*	4	-1
CCN1CCc2c(OCc3ccc(C)cc3)cccc2C1=O	-3	5	3	9	2	-1
COc1ccccc1N(Cc1ccccc1)S(=O)(=O)c1cccc(C(=O)Nc2ccc(C(C)=O)cc2)c1	4	9	6	75*	3	-1
COc1cc(C(=O)c2c(C)c(CCC#N)n3ccccc23)cc(OC)c1OC	-30	11	20*	14	2	61*
CC1=CSC2=NC(=O)/C(=C\c3cccn3-c3ccccc3)C(=N)N12	-6	3	2	88*	1	-1
O=C(N/N=C/c1ccccn1)c1ccc(Br)cc1	-6	12	5	97*	3	1
CN1/C(=C\C(=O)c2cncc(Br)c2)C(C)(C)c2ccccc21	-1	70*	3	91*	62*	-5
Nn1c(SCC(=O)N2CCCc3ccccc32)nnc1-c1ccccc1	-12	1	6	-4	1	1
Cc1ccc(C)c(C(=O)Nc2cc(C)nn2-c2nc(C)cc(C)n2)c1	10	3	13*	29	-2	-1
COc1ccc(C2NCCc3cc(OC)c(OC)cc32)cc1OC (centres undefined)	59*	2	3	-3	0	0
COCCN(C(=S)Nc1ccc(C)cc1)C(C)c1cccnc1 (centres undefined)	-6	3	4	80*	-1	0
COc1cccc(NC(=S)N(CCCN2CCCC2)Cc2ccco2)c1	-8	5	3	44	0	-1
Cn1cc(CCNC(=O)CC2C(=O)NCCN2CC(c2ccccc2)c2ccccc2)cn1 (centres undefined)	nt	-7	nt	nt	0	0
O=C(Nc1cc(C(F)(F)F)ccc1N1CCOCC1)c1ccco1	-8	0	3	-4	-1	0
CC(C)(C)c1nc(NC(=O)Nc2ccccc2)sc1Br	-51	-4	4	-4	-4	-1
Cc1nc2ccccc2n1CCN1CCOCC1	-5	7	5	-11	2	1
CC1C/C(=N/Nc2ccc([N+](=O)[O-])cc2[N+](=O)[O-])CC(C)(C)C1 (centres undefined)	-20	1	2	2	-5	nt
CCCC1=Nc2cc(C(=O)NCCCOCC)ccc2Sc2ccccc21	97*	91*	15	18	93*	105*
CCOCCCNC(=O)c1ccc(OC)cc1	-17	0	2	-7	-4	-1
CC#CCN1c2ccccc2[C@]23C[C@@H](C(=O)OC)N=C2NC(C(=O)OC)=C(C(=O)OC)[C@H]13	nt	nt	nt	nt	nt	1
CCOC(=O)c1c(Cc2ccccc2)c[nH]c1C	-14	5	2	5	-3	0
CN(C)CCNC(=O)C(c1ccccc1)c1ccccc1	nt	1	nt	nt	-1	-1
CCN1CCN(CC(O)COc2ccc3c(c2)CCC3)CC1 (centres undefined)	-9	7	3	84*	-5	-1
CCOC(=O)N1CCC(NC(=O)C2CCCN(Cc3nc(-c4cccc(Cl)c4)oc3C)C2)CC1 (centres undefined)	-1	20	2	10	18	nt
SMILES	APP transl inh	BaF3 parental	MT stabilize HCS	L major viab	Ba/F3 V617F tox	bCat nuc transl
COc1ccc(Cc2noc(CN(C)Cc3cccc(-n4cccn4)c3)n2)cc1OC	-8	7	2	0	3	0
O=C(NCc1cccs1)c1ccc([N+](=O)[O-])cc1Cl	-5	8	5	-3	3	2
COc1ccc(-c2nc(NC(=O)Cn3c(=O)oc4ccccc43)sc2C)cc1	-11	0	3	5	-4	2
CCN1C2OC3OC4C(OC3OC2N(CC)S1(=O)=O)N(CC)S(=O)(=O)N4CC (centres undefined)	-11	2	3	-6	5	-1
CCCCCCn1c(-c2cccs2)n[nH]c1=S	25	5	3	-8	0	0
O=C1CCC(=O)N1CC1CC2CCC1C2 (centres undefined)	nt	-2	nt	nt	-1	-2
O=C(NCCc1ccccc1F)C1CCCN1S(=O)(=O)c1ccc2ccccc2c1 (centres undefined)	-6	3	4	57*	-1	1
CCOC(=O)c1cnc(-c2ccccc2O)nc1Cl	-17	11	3	5	3	2
Cc1cc(C)nc(/N=C(\N)Nc2ccccc2-c2ccccc2)n1	11	4	9	96*	16	3
Cc1ccc(-c2c[n+](Cc3ccc(Cl)c(Cl)c3)c3n2CCC3)cc1	-9	73*	5	100*	78*	0
C=CCn1c(CNc2ccccc2)nnc1SCC(=O)N/N=C/c1ccccc1O	14	-1	2	97*	-3	6
O=C(O)CC(=O)Nc1cc(Cl)ccc1O	15	6	1	1	4	-9
COc1ccc(Nc2nc3c(C)cccn3c(=O)c2C=NCc2ccccc2)cc1	-4	6	2	63*	-1	-2
O=C(NCc1ccccn1)c1cccc(NS(=O)(=O)c2cccc(F)c2)c1	6	8	4	-4	0	-3
Cc1cc([N+](=O)[O-])nn1CCCC(=O)Nc1sc2c(c1C(N)=O)CCC(C)C2 (centres undefined)	26	5	3	69*	-2	nt
CCCS(=O)(=O)N1CCN(Cc2ccc(OCc3ccccc3)c(OC)c2)CC1	-2	4	2	91*	-4	nt
O=C(CCN(CCO)Cc1ccccc1)Nc1ccc(Br)cc1	5	1	5	19	1	0
O=C(Cc1ccccc1)N/N=C/c1ccc([N+](=O)[O-])s1	2	7	4	101*	4	2
CC(=O)/C=C1\N(C)c2ccc(C)cc2C1(C)C	12	39*	2	91*	42*	-1
O=C(COC(=O)c1cc(C(F)(F)F)cc(C(F)(F)F)c1)NCc1ccc(Cl)cc1	-14	-2	4	50*	-3	nt
COc1ccc(NC(=S)N(CCCN2CCCC(C)C2)Cc2cccs2)cc1 (centres undefined)	-7	6	2	95*	-1	nt
O=C1NC(NS(=O)(=O)c2ccc(Cl)cc2)(C(F)(F)F)C(=O)N1c1ccccc1 (centres undefined)	12	7	6	28	-1	-1
O=C(COC(=O)CCSc1ccccc1)Nc1cc(F)ccc1F	-18	3	6	-2	-2	-2
Cc1c(C(=O)/C=C/c2cccs2)oc2ccc(F)cc12	9	4	1	4	-5	-3
CN1CCCN(S(=O)(=O)c2cccc(Cl)c2Cl)CC1	18	3	4	72*	-3	-4
COc1ccc(CC(=O)Nc2nc(-c3cccc([N+](=O)[O-])c3)cs2)cc1	-3	4	5	62*	-3	nt

Screening data: PubChem BioAssay, several laboratories
